Screening results (PubChem BioAssay)
A selection: hits, their analogues and other compounds. The true share with any hit is near 5.8%.
Pf Dd2 growth: inhibitors of Plasmodium falciparum Dd2 growth. P. falciparum Dd2 growth, SYBR Green, 72 h; stronger effect = lower value. activity change, % at 10 µM. 94,000 compounds, 2.3% hits. AID 1159554; in the data active = activity change below about -80%; inconclusive = no clear call, values can overlap the other calls
GASC1 inh: blocks human GASC-1 (KDM4C) demethylase activity. Q9H3R0. 96,000 compounds, 0.15% hits. GST-KDM4C 2-372, H3K9me3 peptide, LANCE TR-FRET. inhibition, % at 12.5 µM;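 active = mean replicate inhibition above about 25%, with at least 55% of replicates also reaching it, limit read from the data, passing the limit was not always enough; inconclusive = only one of those two conditions met; inactive = neither condition met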
Target sequence (Q9H3R0 2-372 limits assumed): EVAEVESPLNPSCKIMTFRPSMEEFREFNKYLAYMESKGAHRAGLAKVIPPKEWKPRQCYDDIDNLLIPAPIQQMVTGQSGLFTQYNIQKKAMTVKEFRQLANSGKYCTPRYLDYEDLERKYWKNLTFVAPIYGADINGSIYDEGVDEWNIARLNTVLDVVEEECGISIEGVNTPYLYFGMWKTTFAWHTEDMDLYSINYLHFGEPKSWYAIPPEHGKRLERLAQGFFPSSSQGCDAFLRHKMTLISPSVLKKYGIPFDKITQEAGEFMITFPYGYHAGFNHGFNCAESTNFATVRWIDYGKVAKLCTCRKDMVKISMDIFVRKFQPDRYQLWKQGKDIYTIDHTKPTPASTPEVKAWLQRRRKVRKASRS
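Compound: one test concentration per compound; Material: GST-GASC-1 enzyme fragment 2-372; Amount: GASC-1 enzyme at 10 nM final in reaction; Also added: H3K9me3 peptide substrate, Fe(II), 2-oxoglutarate; Technique: LANCE TR-FRET; Times: 30 min demethylation and 1 h detection at room temperature.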
Tcruzi prolif: inhibitors of T. cruzi proliferation; T. cruzi beta-gal in NIH3T3, GalScreen luminescence, 90 h; inhibition, % at 8.34 µM; 77,000 compounds, 5.9% hits;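 active = mean inhibition above about 93%, with at least 55% of replicates each passing it, limit read from the data, passing the limit was not always enough; inconclusive = only one of those two conditions holds; inactive = neither condition holds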
IDH1 R132H inh: blocks human IDH1 R132H reductase activity | 70,000 compounds, 0.18% hits | O75874 | inhibition, % at 10 µM | diaphorase/resazurin fluorescence, 60 min; in the data active = inhibition above about 34%; inconclusive = no clear call, values can overlap the other calls; inactive = below about 11%;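 also: 0% = DMSO and 100% = no enzyme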
Active calls of the source: *; ? = inconclusive; . = no result given; ! = repeats disagree.

SMILES	Pf Dd2 growth	GASC1 inh	Tcruzi prolif	IDH1 R132H inh
C[C@@H]1CN([C@H](C)CO)C(=O)c2cc(NS(C)(=O)=O)ccc2O[C@@H](C)CCCCO[C@H]1CN(C)C(=O)Nc1ccccc1	4	17	-28	4
COc1ccc(NC(=O)Nc2ccc3c(c2)C(=O)N([C@@H](C)CO)C[C@@H](C)[C@H](CN(C)Cc2ccc(C(F)(F)F)cc2)OCCCC[C@@H](C)O3)cc1	-85*	0	72	0
CCCC#Cc1ccc2c(c1)O[C@@H](CN(C)S(C)(=O)=O)[C@@H](C)CN([C@H](C)CO)S2(=O)=O	22	41*	48	29
C[C@H](CO)N1C[C@H](C)[C@H](CN(C)Cc2ccccc2)Oc2ccc(NC(=O)CCCCCC(=O)Nc3ccccc3N)cc2CC1=O	-50	-1	45	0
C[C@H](CO)N1C[C@H](C)[C@H](CN(C)CC2CCCCC2)OCCCC[C@H](C)Oc2ccc(NC(=O)CCCCCC(=O)Nc3ccccc3N)cc2C1=O	-82*	3	89	.
CC(C)CC#Cc1ccc2c(c1)O[C@H](CN(C)C(=O)Cc1ccncc1)[C@@H](C)CN([C@@H](C)CO)S2(=O)=O	-50	1	?	0
COc1ccc(S(=O)(=O)N(C)C[C@@H]2Oc3c(NC(=O)CCCCCC(=O)Nc4ccccc4N)cccc3C(=O)N([C@H](C)CO)C[C@@H]2C)cc1	-85*	-3	.	0
Cc1ccc(S(=O)(=O)N2C[C@H](O)COC[C@H]3O[C@H](CC(=O)NCc4ccc(Cl)c(Cl)c4)CC[C@@H]32)cc1	11	0	90	.
O=C(c1ccc2c(c1)OCO2)N1C[C@@H]2N[C@H](C1)C2c1ccc(/C=C/c2ccccc2)cc1 (stereo partly specified)	-89*!	0	.	.
C[C@@H]1CCCCO[C@H](CN(C)C(=O)NC2CCCCC2)[C@@H](C)CN([C@@H](C)CO)C(=O)c2cc(NC(=O)Nc3ccc(C(F)(F)F)cc3)ccc2O1	-83*	-1	87	-2
Nc1cc(N)nc(SCC(=O)N(c2ccccc2)c2ccccc2)n1	.	.	.	0
C[C@@H](NC(=O)C[C@H]1C=C[C@@H](NC(=O)Cc2ccccn2)[C@H](CO)O1)c1ccccc1	17	0	37	0
C[C@H]1CCCCO[C@@H](CN(C)Cc2ccc(C(F)(F)F)cc2)[C@@H](C)CN([C@@H](C)CO)C(=O)c2cc(NC(=O)CCCN(C)C)ccc2O1	-85*	3	73	-4
C[C@H](CO)N1C[C@H](C)[C@H](CN(C)S(=O)(=O)c2ccc(C(F)(F)F)cc2)OCc2ccccc2-c2c(n(C)c3ccccc23)C1=O	-94*	0	.	.
C[C@@H]1CN([C@H](C)CO)C(=O)c2cc(NC(=O)Nc3cccc4ccccc34)ccc2O[C@@H](C)CCCCO[C@@H]1CN(C)S(=O)(=O)c1ccc(F)cc1	-87*	0	8	.
C[C@H](CO)N1C[C@H](C)[C@@H](CN(C)Cc2cccnc2)Oc2cc(/C=C/c3ccccc3)ccc2S1(=O)=O	-89*	9	.	.
COc1ccc2c3c([nH]c2c1)[C@@H](CO)N(C(=O)Nc1ccc(F)cc1)CC31CN(Cc2cc(F)ccc2F)C1	-87*	4	.	.
Cc1ccccc1S(=O)(=O)N1CCCCN2[C@@H](CO)[C@@H](c3ccc(-c4cccc(F)c4)cc3)[C@@H]2C1	-76	-5	55	.
O=C(Cc1ccncc1)NCC[C@H]1CC[C@H](NC(=O)C2CCCC2)[C@H](CO)O1	15	58*	.	71*
COc1ccc(NC(=O)Nc2cccc3c2O[C@H](CN(C)S(C)(=O)=O)[C@H](C)CN([C@H](C)CO)C3=O)cc1	3	1	-15	.
CN(C)CC(=O)N1CCCCN2[C@H](C1)[C@@H](c1ccc(/C=C/c3ccccc3)cc1)[C@@H]2CO	-2	1	-46	.
COc1ccc(NC(=O)Nc2ccc3c(c2)C(=O)N([C@H](C)CO)C[C@H](C)[C@H](CN(C)S(=O)(=O)c2ccc(Cl)cc2)OCCCC[C@@H](C)O3)cc1	-82*	0	33	0
CCS(=O)(=O)N1CCCCN2[C@H](C1)[C@@H](c1ccc(C#Cc3ccccc3OC)cc1)[C@@H]2CO	-82*	-4	86	.
C[C@@H]1CN([C@H](C)CO)C(=O)c2cc(NC(=O)CCCN(C)C)ccc2O[C@@H](C)CCCCO[C@@H]1CN(C)Cc1ccc(C(F)(F)F)cc1	-87*	-1	49	5
C[C@H](CO)N1C[C@H](C)[C@@H](CN(C)Cc2ccccc2)Oc2ncc(C#CCc3ccccc3)cc2C1=O	-73	2	.	.
SMILES	Pf Dd2 growth	GASC1 inh	Tcruzi prolif	IDH1 R132H inh
C=C(C)C(O)Cc1c(OC)cc2oc(=O)ccc2c1OC (stereo unspecified)	.	.	.	0
Cc1ccc(S(=O)(=O)N(C)C[C@@H]2OCCCC[C@@H](C)Oc3ccc(NC(=O)Nc4ccccc4)cc3C(=O)N([C@@H](C)CO)C[C@@H]2C)cc1	-91*	0	25	.
CCCC(=O)Nc1ccc2c(c1)C(=O)N(C)C[C@@H](OC)[C@H](C)CN(CCC(F)(F)F)[C@@H](C)CO2	-21	1	24	.
COc1ccc(NC(=O)N2CCC3(CC2)CN(CC2CC2)[C@H](CO)c2c3c3ccc(OC)cc3n2C)cc1	-85*	0	.	.
Cc1cc(C(=O)Nc2cccc3c2O[C@@H](CN(C)Cc2ccc(C(=O)O)cc2)[C@@H](C)CN([C@@H](C)CO)C3=O)n(C)n1	-7	-1	.	-1
C[C@H]1CN([C@@H](C)CO)S(=O)(=O)c2ccc(-c3ccccc3)cc2O[C@@H]1CN(C)Cc1cccnc1	-34	-3	116*	.
Cc1noc(C)c1S(=O)(=O)N(C)C[C@H]1OCCCC[C@H](C)Oc2ccc(NC(=O)Nc3ccc(C(F)(F)F)cc3)cc2C(=O)N([C@H](C)CO)C[C@H]1C	-76	1	96	.
CC(C)CC#Cc1ccc2c(c1)O[C@@H](CN(C)S(=O)(=O)c1ccc(F)cc1)[C@@H](C)CN([C@H](C)CO)S2(=O)=O	-29	0	.	0
O=C(C[C@@H]1CC[C@@H](NC(=O)Nc2cc(F)ccc2F)[C@H](CO)O1)Nc1ccccc1	.	1	.	0
C[C@@H]1CCCCO[C@@H](CN(C)S(=O)(=O)c2cn(C)cn2)[C@H](C)CN([C@@H](C)CO)C(=O)c2cc(NS(=O)(=O)c3ccc(F)cc3)ccc2O1	26	8	43	.
C/C=C/c1ccc([C@@H]2[C@H]3CN(S(=O)(=O)c4ccc(F)cc4)CCCCN3[C@H]2CO)cc1	-24	0	96	.
C[C@@H]1CN([C@H](C)CO)C(=O)c2c(c3ccccc3n2C)-c2ccccc2CO[C@H]1CN(C)Cc1ccc(Cl)c(Cl)c1	-89*	-18	.	.
C[C@@H]1CN([C@@H](C)CO)C(=O)c2cccc(NC(=O)C3CC3)c2O[C@@H]1CN(C)Cc1ccc(C(=O)Nc2ccccc2N)cc1	-14	3	76	.
